Measured values: the EternaBench riboswitch data

System: MS2 coat protein
Assay: apparent Kd, MS2 coat protein; higher = weaker binding; RNA-MaP array; FMN 200 µM where present
Procedure, shortened: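 Each design was made on Illumina sequencing-chip clusters by stalled E. coli RNA polymerase and titrated with SNAP-549-labelled MS2 coat protein from 0.7 or 1.5 nM, doubling to 3 µM, in the absence and then the presence of constant ligand. The buffer was 100 mM Tris-HCl pH 7.5, 80 mM KCl, 4 mM MgCl2, BSA, DTT, yeast tRNA and Tween-20. The apparent Kd is the median of filtered per-cluster fits of binding curves, with green signal normalised to red-channel RNA signal and control-cluster median Fmax.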

[1] = designed as: OFF switch for flavin mononucleotide, no ligand
[2] = ligand present: flavin mononucleotide, designed as: OFF switch for flavin mononucleotide
[3] = designed as: ON switch for flavin mononucleotide, no ligand
[4] = ligand present: flavin mononucleotide, designed as: ON switch for flavin mononucleotide

Sequence: UUAAUUAAUUAAUUCGUCAAUUACAUGAGGAUCACCCAUGUAUAGGAUAUGCAGUGGAAUACACUGCAGAAGGAUACAAAGACG
- apparent Kd [1]: 18.3 nM
- apparent Kd [2]: 21.4 nM

Sequence: AAGUUAUUAGGAUAUACUUGUGCGAACCAAACGUUGAUAUUACAUGAGGAUCACCCAUGUAGAAGGAAUAAAAA
- apparent Kd [1]: 35.7 nM
- apparent Kd [2]: 25.1 nM

Sequence: UUGGACGUCGUAGGAUAUGUAGGAUAUUCCUACAUGAGGAUCACCCAUGUUGACAUGGAAGAAGGAUAGAAGGACGAUGUCCAU
- apparent Kd [3]: 624 nM
- apparent Kd [4]: 81.5 nM

Sequence: GCGUAAUAGGUGUAGCUAGUCGUUCAAGAAGGGUGAAGAACAUGAGGAUCACCCAUGUGGUCUAUACAGGAUAUUGAUAUACGC
- apparent Kd [4]: 66.6 nM

Sequence: UGAGUAGCGAAACAAUGCACAUGAGGAUCACCCAUGUCUACACAGGAUAUGCGACGCUCCAGUUAGCAGAAGGGUGAACUCAAA
- apparent Kd [3]: 40.2 nM
- apparent Kd [4]: 82.3 nM

Sequence: GCUGCAUAGGCAGGAUAUGCAAUAAUUCGAAUAAAAUUUAACGAAUUAACAUGAGGAUCACCCAUGUAGAAGGGCCUGUGCAGU
- apparent Kd [1]: 5.49 nM
- apparent Kd [2]: 4.69 nM

Sequence: GUGUACAGAGGAUAUGCACGAGUAGUUACGAAAGUAACUACACAUGAGGAUCACCCAUGUAGAAGGCUGUACAC
- apparent Kd [1]: 13.2 nM
- apparent Kd [2]: 16.9 nM

Sequence: AUCUUGAGAGGAUAUACAUGAGGAUCACCCAUGUUGCUAACACCAUGAGCUCAUUUACGUAGAAGGCUCAUUUG
- apparent Kd [1]: 18 nM
- apparent Kd [2]: 18.6 nM

Sequence: UGUUGUAUUACAGGAUAUCUAUGUUUUUUAUUUAGAGAAGGGUAUUCACAUGAGGAUCACCCAUGUAUAUACGAGGAAGUUGUG
- apparent Kd [3]: 49 nM
- apparent Kd [4]: 49 nM

Sequence: AACAGCUCGUCAGGAUAUAUUUUCAUUAUAUGUAUUUAUGUACAUGAGGAUCACCCAUGUUGUUUGUAGAAGGGACGAGCUGAA
- apparent Kd [1]: 13.6 nM
- apparent Kd [2]: 11.4 nM

Sequence: GUCAGCUCGUGAGGAUAUACAACACUGCUUCGGCAGUGUAUUAAGAUCACAUGAGGAUCACCCAUGUAGAAGGCACGUGCUGAU
- apparent Kd [1]: 12.5 nM
- apparent Kd [2]: 276 nM

Sequence: GUUUUAUAAGAGAAGGAGGACUUCAUGAGGAUCACCCAUGUGUUAGUACUUAGGAUAUUUGAUAACAUGAGGAUCACCCAUGUC
- apparent Kd [3]: 27.6 nM
- apparent Kd [4]: 27.7 nM

Sequence: AAAUUAAGAAGAGGAUAUUGACAUGAGGAUCACCCAUGUAUUUGGGAAUGUUUACUGAAUUCUUACGAGAAGGUUUACGAACUU
- apparent Kd [1]: 191 nM
- apparent Kd [2]: 132 nM

Sequence: UGGUACUAGGGAGGAUAUGGGAAGAUACAUGAGGAUCACCCAUGUUUAAGAAUGCCGAGAGGCAACUAGAAGGCCUUAGUACCU
- apparent Kd [3]: 504 nM
- apparent Kd [4]: 20.8 nM

Sequence: GGUCGUCAUAUUAACAUGAGGAUCACCCAUGUGAAAACACAUGAGGAUAUGCAUCCUAAUUGGAUGCAGAAGGCAUGGACGACC
- apparent Kd [3]: 23.7 nM
- apparent Kd [4]: 6.49 nM

Sequence: UUGUAGUGCGUAGGAUAUCAUUGAGGGUCACCCUGAGAAGGACGUGAGGACAUGAGGAUCACCCAUGUGGAUCACCCAUGUCAU
- apparent Kd [1]: 305 nM
- apparent Kd [2]: 462 nM

Sequence: UGAUAGGAUAAAGGAUAUACGUGCUAGAGAUACUAGCAAAAUUUCCUCACAUGAGGAUCACCCAUGUAGAAGGUUAACCUAUCU
- apparent Kd [1]: 14.7 nM
- apparent Kd [2]: 57.1 nM

Sequence: CAUCAGUGUUAAGGAUAUGGCAGCGGAAGCGCACCAGAAGGUAGCACAUGAGGAUCACCCAUGUGUUCUGGCUUGAGCGUGAUC
- apparent Kd [1]: 36.5 nM
- apparent Kd [2]: 75.2 nM

Sequence: GAGAAGUCAGGAUAUGCUGCUCGUCACUUGCGUGAUGAGUAGCAGAAGGGACAUGAGGAUCACCCAUGUAAAGG
- apparent Kd [1]: 136 nM
- apparent Kd [2]: 315 nM

Sequence: UUUUAGACAGGAUAUACAUUUUUUUAUUUAUUUAUAAUAUUACAUGAGGAUCACCCAUGUAGAAGGGUCAUUUU
- apparent Kd [1]: 39.3 nM
- apparent Kd [2]: 31.2 nM

Sequence: GGGUUACAUGAGGAUCACCCAUGUGAGGAUAUGAUACUAUGUACUUCGGUACAUAGUAUCAGAAGGCACAUCCC
- apparent Kd [1]: 36.5 nM
- apparent Kd [2]: 72.7 nM

Sequence: UUUACUAACGAAGGAUAUGGUUACAUGAGGAUCACCCAUGUAUGUAUAUUGAUCUAGUAUUUUAACCAGAAGGUCGUGAUUUUU
- apparent Kd [1]: 31.6 nM
- apparent Kd [2]: 45.3 nM

Sequence: UUGCCACAUGAGGAUCACCCAUGUGAGGAUAUGGCCUGUUUGGCGUGUGCUGGUUCUGUCAGAAGGCGCGUGGG
- apparent Kd [1]: 31.6 nM
- apparent Kd [2]: 36.5 nM

Sequence: UAAUAAUAAUAAUAGCAGAUUACAUGAGGAUCACCCAUGUAUAAGGAUAUCGUCAGGAAUACUGACGAGAAGGUAUACAACUGC
- apparent Kd [1]: 18.9 nM
- apparent Kd [2]: 25.7 nM

Sequence: GUGAACGGAGGAUAUAUAUGGGCAGCAUACGCUGCAGCUUCACAUGAGGAUCACCCAUGUAGAAGGCUGUACAC
- apparent Kd [1]: 7.64 nM
- apparent Kd [2]: 23.9 nM

Sequence: ACAGUCACAGUAACCUGUGGCCGUGAGGAUAUAUAUGGCUCGGAGCGGACAUGAGGAUCACCCAUGUAGAAGGCACGAACUAAA
- apparent Kd [1]: 6.21 nM
- apparent Kd [2]: 7.09 nM

Sequence: AGUCGUCAAGGAUAUAUAGUGAAGCACAAGCAGUGCCCUCUACAUGAGGAUCACCCAUGUAGAAGGUGGCGACU
- apparent Kd [1]: 15.6 nM
- apparent Kd [2]: 14.2 nM

Sequence: AGAUAGGAUGCAGGAUAUCUAUCUUGAAUGAGGAGAGAAGGGCAAGUAGAUAGAUAAGCCUCAUGACAUGAGGAUCACCCAUGU
- apparent Kd [1]: 14.1 nM
- apparent Kd [2]: 12.9 nM

Sequence: UGCUACGGAGGAUAUACAUGAGGAUCACCCAUGUGAUAUAUUAUGCCGAGAGGCUAGUGUAGAAGGCCGUAGCU
- apparent Kd [1]: 67 nM
- apparent Kd [2]: 576 nM

Sequence: GCACAUGGCAUAGGAUAUAGAACUUUACUUUAUAUAGGUAGUUACACUUAACUAGAAGGAUGUUACAUGAGGAUCACCCAUGUU
- apparent Kd [3]: 25.4 nM
- apparent Kd [4]: 20 nM

Sequence: CGUUCACAUGAGGAUCACCCAUGUCAGAUUUGGUCAGGAUAUGGUCUGCUUCCGCUAUUGCCAGAAGGGACUUUUG
- apparent Kd [3]: 28.9 nM
- apparent Kd [4]: 22.7 nM

Sequence: GCUGUGGCAUGAGGAUAUGGUCAGGUUUCCUGACCAGAAGGCAUGUCAAUAGACAUGAGGAUCACCCAUGUAGUUAACACAGCA
- apparent Kd [3]: 514 nM
- apparent Kd [4]: 45.9 nM

Sequence: GACUCGUAAGUGAGGAUAUGGCUGUGCAGCUACAGCCAGAAGGCACAUGAGGAUCACCCAUGUGAUGGAAUUUU
- apparent Kd [1]: 15.9 nM
- apparent Kd [2]: 30.6 nM

Sequence: UAGAGAGGAAGCGAGGAUAUCGUGUGAGGAACAUGAGGAUCACCCAUGUGUGAUGUUGAGAGAGACGAGAAGGCGCAGGAAAUUA
- apparent Kd [3]: 205 nM
- apparent Kd [4]: 72.6 nM

Sequence: GACUGCAUGUAAGGAUAUCGACUGGAAUACAGUCGAGAAGGUACAUGAGGAUCACCCAUGUAAUAAGAUCAAUAAUAAGCAGUC
- apparent Kd [1]: 14.9 nM
- apparent Kd [2]: 33.1 nM

Sequence: AUCUUGCGAGGAUAUACUUACUUUUUUUUAUUUGGUUGCGAACAUGAGGAUCACCCAUGUAGAAGGUGCAUAAC
- apparent Kd [1]: 26 nM
- apparent Kd [2]: 24.1 nM

Sequence: UAAAUUAUACAAGGAUAUCUAUCGUAGUUUAGACUUACAUGAGGAUCACCCAUGUUAAUAUGUUUAGAGAAGGUGUAUUUUCAG
- apparent Kd [3]: 43.3 nM
- apparent Kd [4]: 22.5 nM

Sequence: GGGCGACAUGAGGAUCACCCAUGUAAGGAUAUACAACUGCCCACUAAAAUCUGGGCUGGUAGAAGGUGCAGAAA
- apparent Kd [1]: 35.7 nM
- apparent Kd [2]: 42.8 nM

Sequence: CUUCGUAUAGAGGAUAUAGGAUACUACGGUGUCCUAGAAGGCUGUACAUGAGGAUCACCCAUGUACUUCAGAUC
- apparent Kd [1]: 11.7 nM
- apparent Kd [2]: 13.5 nM

Sequence: CUGUUUGUAGGAUAUACAUGCGGAACCCUCUUCAUGGAAAGACAUGAGGAUCACCCAUGUAGAAGGAUGAAGAG
- apparent Kd [1]: 19.7 nM
- apparent Kd [2]: 17.9 nM

Sequence: UGUAAAUUAUUAAGUAAUUAGGCGAAGGAUAUAUAACAUGAGGAUCACCCAUGUACUAAAUUGAAGUAGAAGGUUGAGCAUUUC
- apparent Kd [3]: 16.5 nM
- apparent Kd [4]: 14.6 nM

Sequence: AGUGUCAUCGAGAAGGCCUCAACAUGAGGAUCACCCAUGUUGGAAUAUGGGAGGAUAUCGAUGAUACAGCUACGUUUCGUAGCA
- apparent Kd [3]: 10.2 nM
- apparent Kd [4]: 5.04 nM

Sequence: UAAUUGUGAGGAUAUCAGGUGUGCUAGCGUACUGGUACAUCUGAGAAGGCACAUGAGGAUCACCCAUGUUCCUU
- apparent Kd [1]: 13.8 nM
- apparent Kd [2]: 37.6 nM

Sequence: AGUAUGUACGCAGGAUAUACAUGAGGAUCACCCAUGUGGAACAGUGUAGUACUAGUUGAUCCUCAGUAGAAGGGCGGUCGAAUA
- apparent Kd [1]: 63.6 nM
- apparent Kd [2]: 46.4 nM

Sequence: UGUCAUUUACAGAAGGGUAGUUGGGUUAUACAUGAGGAUCACCCAUGUUAUACAGGAUAUGUGUAAAGUUAUUAUUAAAGUACA
- apparent Kd [1]: 30.1 nM
- apparent Kd [2]: 36 nM

Sequence: UUGGACGUCGCAGGAUAUGUAGGAUAUUCCUACAUGAGGAUCACCCAUGUUGACAUGGAAGAAGGACAGAAGGACGAUGUCCAU
- apparent Kd [3]: 693 nM
- apparent Kd [4]: 9.15 nM

Sequence: AGCAGCUCGUCAGGAUAUACGUCACUGCGUCAGCAGUGUGGUAAGAUCACAUGAGGAUCACCCAUGUAGAAGGGACGAGCUGAU
- apparent Kd [1]: 13.7 nM
- apparent Kd [2]: 273 nM

Sequence: AAAUAAACUACGAAGAUAUCCUCACAUGAGGAUCACCCAUGUCAGGAUAUUUGUCCUAAAAGGACAGAGAAGGGACGUCGUAGA
- apparent Kd [1]: 5.09 nM
- apparent Kd [2]: 7.54 nM

Sequence: UCGUUGUCAGGAUAUCGUGUAUUCAACUUUAGUUUUAUAUUCGAGAAGGGACAUGAGGAUCACCCAUGUUACGU
- apparent Kd [1]: 133 nM
- apparent Kd [2]: 257 nM

Sequence: GACAUGGUCCAGAAGGGCUAUUUAUUUAAGUAUGAUUUAGAACAGCAUAGCAGGAUAUGGCUAACAUGAGGAUCACCCAUGUUC
- apparent Kd [3]: 20.1 nM
- apparent Kd [4]: 13.3 nM

Sequence: GUCAAGUGAGGAUAUGAUUGUACAGCAGACUAGCGUCUGCAUCAGAAGGCACAUGAGGAUCACCCAUGUUUGUC
- apparent Kd [1]: 20.6 nM
- apparent Kd [2]: 17.1 nM

Sequence: GGGCCCGGAGGAUAUACAUGAGGAUCACCCAUGUAGGGUUUGGGUAUUCCCGGGCCCUGUAGAAGGCCGGGCCC
- apparent Kd [1]: 17.1 nM
- apparent Kd [2]: 22.5 nM

Sequence: GGGUUGUGAGGAUAUUAGUUGUACGUCAAUAGACGUAUAAGUGAGAAGGCACAUGAGGAUCACCCAUGUUCCUG
- apparent Kd [1]: 20.8 nM
- apparent Kd [2]: 80.1 nM

Sequence: CGUGGACUAGGAUAUUUACGAGGCUACAUGAGGAUCACCCAUGUGUUCUCGAGUACCAUGAAAGAAGGAGUAGCGA
- apparent Kd [1]: 12.6 nM
- apparent Kd [2]: 14 nM

Sequence: GUCUCAGUUGGCUUCAAGGGCGGUCAGGAUAUGCUAACGUACAUGAGGAUCACCCAUGUCCAAGUGCAGAAGGGACAUACGCCA
- apparent Kd [3]: 62.6 nM
- apparent Kd [4]: 7.85 nM
